A selection: hits, their analogues and other compounds. The true share with any hit is near 2.2%.
SMARCA2 activ = SMARCA2 function activation, primary screen. AID 652017. activation, % at 9.1 µM. hit rate 1% among 370,000. MG213 cells, MMTV-luciferase reporter, dexamethasone, overnight; in the data active = activation above about 7.8%
NR2E3 ag-1 = agonists of human nuclear receptor NR2E3 | Q9Y5X4 | GST-NR2E3/biotin-RetCOR TR-FRET, 1536-well | inhibition of corepressor binding, % at 4.78 µM | hit rate 0.12% among 320,000 | AID 2300;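 active = percent inhibition above the cutoff of mean plus 3 SD of all tested compounds, set per screening campaign, cut at about 20% in these data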
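Material: NR2E3–RetCOR corepressor complex / Amount: 1.35 nM GST-NR2E3 / Medium: Tris pH 7.5 / Compound: single nominal compound dose of 4.8 µM / Incubation: 5 h at 4 °C / Technique: TR-FRET, Eu(K)-anti-GST donor, streptavidin-D2 acceptor, ex 340, em 617/671 nm / Read-out basis: percent loss of FRET ratio relative to control wells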
COUP-TFII inh = NR2F2 (human) inhibition, primary screen. hit rate 0.7% among 370,000. HEK293T NGFI-A luciferase reporter, luminescence. P24468. inhibition, % at 8.6 µM;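 active = inhibition above a per-plate cutoff, mean inhibition of test wells between control levels plus 3 SD, cut at about 38% in these data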;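 also: cells cotransfected with COUP-TFII expression vector driving the NGFI-A reporter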
GalR3 antag = human GalR3 antagonism | HEK293 GalR3-CNG cAMP membrane potential fluorescence; galR3 body fused to GalR1 C-terminus | inhibition, % at 3 µM | hit rate 0.44% among 360,000 | AID 651719;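 active = inhibition above the screen-wide average plus 3 SD, cut at about 13% in these data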;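 also: forskolin and galanin both at EC90 stimulate the cells; cAMP rise reported by CNG channel membrane potential dye signal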
Target sequence (O60755 1-299 limits assumed): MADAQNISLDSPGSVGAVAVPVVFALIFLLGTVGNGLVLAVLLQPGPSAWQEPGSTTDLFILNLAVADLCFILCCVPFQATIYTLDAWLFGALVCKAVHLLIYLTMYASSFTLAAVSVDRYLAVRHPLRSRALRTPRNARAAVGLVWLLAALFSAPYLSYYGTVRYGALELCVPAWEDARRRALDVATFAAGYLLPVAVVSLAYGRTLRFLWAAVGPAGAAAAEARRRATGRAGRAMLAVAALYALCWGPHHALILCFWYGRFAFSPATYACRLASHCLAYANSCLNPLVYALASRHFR
NR2E3 ag-2 = human photoreceptor-specific nuclear receptor agonism; Q9Y5X4; CHO-S Gal4-NCOR/VP16-NR2E3 two-hybrid, luciferase; inhibition of corepressor binding, % at 3.98 µM; hit rate 0.35% among 360,000; AID 602229;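 active = inhibition above the mean of all tested compounds plus 3 SD, cut at about 70% in these data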;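 also: higher means lower luciferase signal from less NR2E3 corepressor binding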
SMARCA2 conf = SMARCA2 activation, confirmation screen | hit rate 30% among 3,500 | MG213 cells, MMTV-luciferase with dexamethasone, luminescence, overnight; MG213 cells expressing E1A, Rb sequestered; DMSO wells 0%, reference activator 100% | shares compounds with SMARCA2 activ | activation, % at 9.1 µM;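 active = activation above its plate's cutoff, the mean activation of tested wells plus 3 SD, cut at about 7.9% in these data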
GAL4-VP16 Luc = counter-screen for SMARCA2 activators: GAL4-VP16 luciferase reporter activation; shares compounds with SMARCA2 activ; HEK293 GAL4-VP16 pG5luc reporter, luciferase luminescence; scaled: DMSO wells 0%, SAHA wells 100%; activation, % at 9.1 µM; hit rate 41% among 3,500;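 active = activation above the solvent-only control well mean plus 3 SD, averaged across control plates, cut at about 5.2% in these data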
Numbers stand for hits; – = inactive; · = no result given.

SMILES	SMARCA2 activ	NR2E3 ag-1	COUP-TFII inh	GalR3 antag	NR2E3 ag-2	SMARCA2 conf	GAL4-VP16 Luc
CCOC(=O)c1cnn(-c2cccc(Cl)c2)c1N	9.4	–	–	–	–	–	–
Cc1cc(NC(=O)c2ccc(NS(=O)(=O)c3ccccc3)cc2)no1	–	·	–	·	·	·	·
Cc1ccccc1C(=O)NNC(=O)c1ccc(Br)cc1	9.0	–	–	–	–	–	5.5
COC(=O)c1sc(NC(=O)c2ccncc2)nc1C	–	–	–	–	–	·	·
CN[C@H]1C[C@H]2c3[nH]c4cccc(-c5ccccc5)c4c3CCN2C[C@H]1[C@H](C)O	–	·	–	·	·	·	·
O=C(Nc1ccccc1)C1(c2ccccc2)CC1(Cl)Cl (stereo not drawn)	–	–	–	–	–	·	·
Clc1ncnc2c1oc1ccccc12	–	–	–	–	–	·	·
Cc1ccc(NC(=S)NC(=O)C2CC2)c(C)c1	8.8	–	–	–	–	–	–
COC(=O)c1cc(C(C)c2ccccc2O)n2ccccc12 (stereo not drawn)	–	·	–	·	·	·	·
COc1ccc(C(=O)CCC(=O)NCCc2c[nH]c3ccccc23)cc1OC	–	–	–	–	–	·	·
O=C(Nc1nnc(C(F)(F)F)s1)c1cccnc1	9.0	–	–	–	–	–	9.3
O=S1(=O)CC(N2CCN(CCO)CC2)CN1Cc1ccc(F)cc1 (stereo not drawn)	8.1	·	–	–	–	–	–
O=C(Cn1nc(-c2ccccc2)c2ccccc21)Oc1ccccc1	·	·	–	·	·	·	·
O=C(O)c1ccccc1C(=O)Nc1ccc(-c2csc(-c3ccccc3)n2)cc1	9.5	–	–	–	–	–	9.5
O=C(NCCc1ccc(F)cc1)C1CCN(C(=O)Nc2ccccc2)CC1	8.0	–	–	–	–	–	–
CN(C)C(CNC(=O)c1cc(S(=O)(=O)N2CCOCC2)ccc1Cl)c1cccs1 (stereo not drawn)	–	·	–	–	–	·	·
COc1ccc(NC(=O)CSc2ccccc2)c([N+](=O)[O-])c1	8.4	–	–	–	–	–	–
Cc1ccc(C(=O)CNc2ccc(Cl)cc2)cc1	13	–	–	–	–	12	–
c1ccc(-n2c(SCc3cccc4ccccc34)nnc2-c2ccccn2)cc1	–	·	–	·	·	·	·
COc1ccc(CNC(=O)O[C@H]2CC[C@@]34CCCN3C(=O)CCC[C@H]4C2)cc1OC	·	·	–	·	·	·	·
COc1ccc(Cn2ccc3ccc(-c4ccc5ccn(C(=O)c6cccc(OC)c6)c5c4)cc32)cc1	–	·	–	·	·	·	·
CC(C)N(Cc1cn(Cc2ccccc2)nn1)S(=O)(=O)c1ccc(F)cc1Br	8.7	·	–	·	·	–	–
CCN(CC)C(=O)CSc1nnc(-c2ccc(C(C)(C)C)cc2)n1-c1ccc(Cl)cc1	–	·	–	·	·	·	·
COc1ccc(S[C@]2(C(=O)N3CCOCC3)CC(=O)N(c3ccc(OC)cc3)[C@@H]2c2ccc(OC)cc2)cc1	–	·	–	·	·	·	·
O=C(CCCC1=NS(=O)(=O)c2ccccc2N1)N1CCN(c2ccccc2Cl)CC1	–	·	–	·	·	·	·
SMILES	SMARCA2 activ	NR2E3 ag-1	COUP-TFII inh	GalR3 antag	NR2E3 ag-2	SMARCA2 conf	GAL4-VP16 Luc
O=C(CC1CCCC1)Nc1ccc2c(c1)CCC2	9.0	–	–	–	–	13	–
CC(C)C[C@H](NC1(C(=O)NC2CCCCC2)CCCCC1)C(=O)NCCc1c[nH]c2ccccc12	·	·	–	·	·	·	·
COc1ccc(CN2C[C@]3(C=C(C)Cn4c(=O)n(-c5ccccc5)c(=O)n43)N(C(=O)OCc3ccccc3)C2=NC(=O)c2ccccc2)c(OC)c1	8.6	·	–	·	·	–	–
CCN(CC)CCCNC(=O)c1cc2c(Cl)nc3ccccc3c2s1	18	–	–	–	–	23	–
Nc1ccc(-c2ccc(N)c(C(=O)O)c2)cc1C(=O)O	–	–	–	–	–	·	·
COc1ccc(NC(=O)NNC(=O)CCn2nc(C)c([N+](=O)[O-])c2C)cc1OC	–	·	–	·	·	·	·
CCOc1ccc(/C=C2\SC(N3CCc4ccccc4C3)=NC2=O)cc1	9.0	–	–	–	–	–	–
COc1ccc(OC)c2nc3c(C(=O)NCCN(C)C)cccc3nc12	21	·	–	–	–	52	–
C[C@H]1[C@H](NC(=O)c2ccc(Cl)c(Cl)c2)CC[C@@]23CCCN2C(=O)CCC[C@@H]13	·	·	–	·	·	·	·
CCn1c(COc2ccc(Cl)cc2)nnc1SCC(=O)Nc1ccc(Oc2ccccc2)cc1	–	·	–	·	·	·	·
CCN(CC)S(=O)(=O)c1cc(NC(=O)C(C)N(C)CC(=O)Nc2c(C)cccc2C)ccc1C (stereo not drawn)	9.2	–	–	–	–	–	–
O=C(COC(=O)c1cccnc1SCC(=O)NCc1ccccc1)NCc1ccccc1	9.1	–	–	–	–	–	–
Nc1ccccc1C#Cc1ccc2[nH]ccc2c1	10.3	–	–	–	–	12.1	10.8
COc1ccc(Cc2nnc(NC(=O)c3ccc(OC)c(OC)c3)s2)cc1	–	–	–	–	–	·	·
O=C1NC(=Nc2cccnc2)S/C1=C/c1ccc(F)cc1	8.4	–	–	–	–	–	–
Cc1csc(NC(=O)c2ccc(COc3cccc(F)c3)o2)n1	–	·	–	·	·	·	·
CC1CCC2(CC1)NC(=O)N(CC(=O)Nc1ccc3c(c1)OCCO3)C2=O (stereo not drawn)	12	–	–	–	–	10	–
COC(=O)[C@]12C[C@H](CC(=O)N3CCN(C(=O)C4CC4)CC3)C(=O)N(CCc3ccc(OC)c(OC)c3)C1=C[C@H](C(C)C)O[C@@H]2C1CC1	–	·	–	·	·	·	·
Cc1ccc(/C=C/C(=O)N2CCc3ccccc32)o1	–	–	–	–	–	·	·
COc1ccc(C(=O)NCC(=O)N2CCN(c3ncccn3)CC2)cc1OC	8.0	–	–	–	–	–	–
CC(C)C[C@H]1COc2cccc(F)c2S(=O)(=O)N1Cc1cn(Cc2ccc(F)cc2)nn1	–	·	–	·	·	·	·
CCC(=O)NC(c1ccccc1)c1nc2ccccc2[nH]1 (stereo not drawn)	8.5	–	–	–	–	–	–
O=C(Nc1ccccc1F)C1(c2ccccc2)CC1(Cl)Cl (stereo not drawn)	9.9	–	–	–	–	–	–
COc1ccc(C(C)=O)cc1CS(=O)(=O)CC(=O)NCCc1c[nH]c2ccccc12	9.0	–	–	–	–	–	–
CCN(Cc1cn(Cc2ccccc2)nn1)S(=O)(=O)c1ccc(F)cc1Br	–	·	–	·	·	·	·
N/C(=N\OC(=O)Cc1ccc(Cl)cc1)c1ccccn1	–	–	–	–	–	·	·
